In brackets after ≈: the same amount, converted by molar mass. Activity calls are given as the source filed them. The rule behind the calls is not given here.
Key:
THP-1 = test: Cytotoxicity against human THP1 cells; assay type: cell-based
[1] = tested on: Mycobacterium tuberculosis; test: Antimycobacterial activity against Mycobacterium tuberculosis H37Rv ATCC 27294 after 14 days by microscopy; assay type: functional; details: H37Rv ATCC 27294, 336 h
Method in brief: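 2-fold serial dilutions of compounds (from DMSO stocks), 50 to 0.195 µM final, in 7H9 broth with 0.05% Tween 80, 0.2% glycerol and ADS. Inoculum is a culture grown to A600 0.2 and diluted 1:1000. Incubated at 37 C for 14 days. MIC99 (99% growth inhibition) read macroscopically with an inverted plate reader. Done in triplicate.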

[2] = tested on: Mycobacterium tuberculosis; test: Antimycobacterial activity against Mycobacterium tuberculosis H37Rv ATCC 27294 infected in Balb/c mouse assessed as reduction in bacterial load in lung at 100 mg/kg, po qd administered five days in a week starting 2 weeks post challenge measured after 10 weeks relative to DMSO-treated control; assay type: functional
Method in brief: (§1)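 Balb/c mice of either sex (25-30 g) infected by aerosol in an inhalation chamber, about 1000 bacilli/lung. Oral gavage once daily, 5 days/week, starting 2 weeks post-infection. DMSO and untreated groups as controls. N = 5/group, killed at 3, 6 and 10 weeks of therapy. Lung or spleen homogenates in saline plated in duplicate on 7H11 agar, 37 C for 3–4 weeks. Read-out is log10 CFU/organ.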

[3] = tested on: Mycobacterium tuberculosis; test: Antimycobacterial activity against Mycobacterium tuberculosis H37Rv ATCC 27294 infected in Balb/c mouse assessed as reduction in bacterial load in lung at 100 mg/kg, po qd administered five days in a week starting 2 weeks post challenge measured after 6 weeks relative to DMSO-treated control; assay type: functional; method in brief: as §1
[4] = tested on: Mycobacterium tuberculosis; test: Antimycobacterial activity against Mycobacterium tuberculosis H37Rv ATCC 27294 infected in Balb/c mouse assessed as reduction in bacterial load in lung at 100 mg/kg, po qd administered five days in a week starting 2 weeks post challenge measured after 3 weeks relative to DMSO-treated control; assay type: functional; method in brief: as §1
[5] = tested on: Mycobacterium tuberculosis; test: Antimycobacterial activity against Mycobacterium tuberculosis H37Rv ATCC 27294 infected in Balb/c mouse assessed as reduction in bacterial load in spleen at 100 mg/kg, po qd administered five days in a week starting 2 weeks post challenge measured after 6 weeks relative to DMSO-treated control; assay type: functional; method in brief: as §1
[6] = tested on: Mycobacterium tuberculosis; test: Antimycobacterial activity against Mycobacterium tuberculosis H37Rv ATCC 27294 infected in Balb/c mouse assessed as reduction in bacterial load in spleen at 100 mg/kg, po qd administered five days in a week starting 2 weeks post challenge measured after 3 weeks relative to DMSO-treated control; assay type: functional; method in brief: as §1
[7] = tested on: Mycobacterium tuberculosis; test: Antimycobacterial activity against Mycobacterium tuberculosis H37Rv ATCC 27294 infected in Balb/c mouse assessed as reduction in bacterial load in lung at 50 mg/kg, po qd administered five days in a week starting 2 weeks post challenge measured after 3 to 10 weeks relative to untreated control; assay type: functional, organism-based; set-up: dose 50 mg/kg; method in brief: as §1
[8] = tested on: Mycobacterium tuberculosis; test: Ratio of isoniazid MIC99 to compound MIC99 for Mycobacterium tuberculosis H37Rv ATCC 27294 after 14 days by microscopy; assay type: functional
[9] = tested on: Mycobacterium tuberculosis; test: Antimycobacterial activity against Mycobacterium tuberculosis H37Rv ATCC 27294 infected in Balb/c mouse assessed as reduction in bacterial load in spleen at 50 mg/kg, po qd administered five days in a week starting 2 weeks post challenge measured after 3 weeks relative to DMSO-treated control; assay type: functional; method in brief: as §1
[10] = tested on: Mycobacterium tuberculosis; test: Antimycobacterial activity against Mycobacterium tuberculosis H37Rv ATCC 27294 infected in Balb/c mouse assessed as reduction in bacterial load in spleen at 100 mg/kg, po qd administered five days in a week starting 2 weeks post challenge measured after 10 weeks relative to DMSO-treated control; assay type: functional
[11] = tested on: Mycobacterium tuberculosis; test: Antimycobacterial activity against Mycobacterium tuberculosis H37Rv ATCC 27294 infected in Balb/c mouse assessed as reduction in bacterial load in spleen at 25 mg/kg, po qd administered five days in a week starting 2 weeks post challenge measured after 3 to 6 weeks relative to untreated control; assay type: functional, organism-based; set-up: dose 25 mg/kg; method in brief: as §1
[12] = tested on: Mycobacterium tuberculosis; test: Antimycobacterial activity against Mycobacterium tuberculosis H37Rv ATCC 27294 infected in Balb/c mouse assessed as reduction in bacterial load in spleen at 50 mg/kg, po qd administered five days in a week starting 2 weeks post challenge measured after 6 weeks relative to DMSO-treated control; assay type: functional; method in brief: as §1
[13] = tested on: Mycobacterium tuberculosis; test: Antimycobacterial activity against Mycobacterium tuberculosis H37Rv ATCC 27294 infected in Balb/c mouse assessed as reduction in bacterial load in spleen at 50 mg/kg, po qd administered five days in a week starting 2 weeks post challenge measured after 10 weeks relative to DMSO-treated control; assay type: functional; method in brief: as §1
[14] = tested on: Mycobacterium tuberculosis; test: Antimycobacterial activity against Mycobacterium tuberculosis H37Rv ATCC 27294 infected in Balb/c mouse assessed as reduction in bacterial load in spleen at 25 mg/kg, po qd administered five days in a week starting 2 weeks post challenge measured after 10 weeks relative to untreated control; assay type: functional; method in brief: as §1
[15] = tested on: Mycobacterium tuberculosis; test: Antimycobacterial activity against Mycobacterium tuberculosis H37Rv ATCC 27294 infected in Balb/c mouse assessed as reduction in bacterial load in lung at 25 mg/kg, po qd administered five days in a week starting 2 weeks post challenge measured after 3 to 10 weeks relative to untreated control; assay type: functional, organism-based; set-up: dose 25 mg/kg; method in brief: as §1
[16] = tested on: Mycobacterium tuberculosis; test: Antimycobacterial activity against Mycobacterium tuberculosis H37Rv ATCC 27294 infected in Balb/c mouse assessed as reduction in bacterial load in lung at 100 mg/kg, po qd administered five days in a week starting 2 weeks post challenge measured after 3 weeks relative to untreated control; assay type: functional; method in brief: as §1
[17] = tested on: Mycobacterium tuberculosis; test: Antimycobacterial activity against Mycobacterium tuberculosis H37Rv ATCC 27294 infected in Balb/c mouse assessed as reduction in bacterial load in lung at 100 mg/kg, po qd administered five days in a week starting 2 weeks post challenge measured after 6 weeks relative to untreated control; assay type: functional; method in brief: as §1
[18] = tested on: Mycobacterium tuberculosis; test: Antimycobacterial activity against Mycobacterium tuberculosis H37Rv ATCC 27294 infected in Balb/c mouse assessed as reduction in bacterial load in spleen at 100 mg/kg, po qd administered five days in a week starting 2 weeks post challenge measured after 6 weeks relative to untreated control; assay type: functional; method in brief: as §1
[19] = tested on: Mycobacterium tuberculosis; test: Antimycobacterial activity against Mycobacterium tuberculosis H37Rv ATCC 27294 infected in Balb/c mouse assessed as reduction in bacterial load in lung at 100 mg/kg, po qd administered five days in a week starting 2 weeks post challenge measured after 10 weeks relative to untreated control; assay type: functional; method in brief: as §1
[20] = tested on: Mycobacterium tuberculosis; test: Antimycobacterial activity against Mycobacterium tuberculosis H37Rv ATCC 27294 infected in Balb/c mouse assessed as reduction in bacterial load in spleen at 100 mg/kg, po qd administered five days in a week starting 2 weeks post challenge measured after 10 weeks relative to untreated control; assay type: functional; method in brief: as §1
[21] = tested on: Mycobacterium tuberculosis; test: Antimycobacterial activity against Mycobacterium tuberculosis H37Rv ATCC 27294 infected in Balb/c mouse assessed as reduction in bacterial load in spleen at 100 mg/kg, po qd administered five days in a week starting 2 weeks post challenge measured after 3 weeks relative to untreated control; assay type: functional; method in brief: as §1

SMILES | Activity (THP-1) | MIC99 [1] | other results
O=C(N/N=C/c1ccc(OCc2cn(Cc3ccccc3)nn2)cc1)c1ccncc1 | > 50 µM | 0.78 µM (≈ 0.322 µg/mL) | –
CCCCc1cn(CCOc2ccc(/C=N/NC(=O)c3ccncc3)cc2)nn1 | > 50 µM | 0.78 µM (≈ 0.306 µg/mL) | –
O=C(N/N=C/c1ccc(OCCCn2cc(C3(O)CCCCC3)nn2)cc1)c1ccncc1 | > 50 µM | 0.78 µM (≈ 0.35 µg/mL) | –
O=C(N/N=C/c1ccc(OCCn2cc(CO)nn2)cc1)c1ccncc1 | > 50 µM | 0.78 µM (≈ 0.286 µg/mL) | –
O=C(N/N=C/c1ccc(OCCn2cc(-c3ccccn3)nn2)cc1)c1ccncc1 | > 50 µM | 0.39 µM (≈ 0.161 µg/mL) | –
CCCCc1cn(CCCOc2ccc(/C=N/NC(=O)c3ccncc3)cc2)nn1 | > 50 µM | 0.39 µM (≈ 0.159 µg/mL) | –
CCCCCn1cc(COc2ccc(/C=N/NC(=O)c3ccncc3)cc2)nn1 | > 50 µM | 0.39 µM (≈ 0.153 µg/mL) | –
CCC(=O)OCc1cn(CCCOc2ccc(/C=N/NC(=O)c3ccncc3)cc2)nn1 | > 50 µM | 0.78 µM (≈ 0.34 µg/mL) | –
CCCc1cn(CCCOc2ccc(/C=N/NC(=O)c3ccncc3)cc2)nn1 | > 50 µM | 0.78 µM (≈ 0.306 µg/mL) | –
CO[C@H]1/C=C/O[C@@]2(C)Oc3c(C)c(O)c4c(O)c(c(/C=N/N5CCN(C)CC5)c(O)c4c3C2=O)NC(=O)/C(C)=C\C=C\[C@H](C)[C@H](O)[C@@H](C)[C@@H](O)[C@@H](C)[C@H](OC(C)=O)[C@@H]1C [RIFAMPIN] | – | – | log10cfu [2]: 6.14; log10cfu [3]: 2.8; log10cfu [4]: 1.93; log10cfu [5]: 3.31; log10cfu [6]: 1.76
O=C(N/N=C/c1ccc(OCCn2cc(C3(O)CCCCC3)nn2)cc1)c1ccncc1 | > 50 µM | 0.39 µM (≈ 0.169 µg/mL) | –
Cc1ccc(OCc2cn(CCOc3ccc(/C=N/NC(=O)c4ccncc4)cc3)nn2)cc1 | > 50 µM | 0.39 µM (≈ 0.178 µg/mL) | –
O=C(N/N=C/c1ccc(OCCn2cc(COc3ccccc3)nn2)cc1)c1ccncc1 | > 50 µM | 0.39 µM (≈ 0.173 µg/mL) | –
CC(C)n1cc(COc2ccc(/C=N/NC(=O)c3ccncc3)cc2)nn1 | > 50 µM | 0.78 µM (≈ 0.284 µg/mL) | –
O=C(N/N=C/c1ccc(OCCn2cc(COc3ccc(Cl)cc3)nn2)cc1)c1ccncc1 | > 50 µM | 0.195 µM (≈ 0.093 µg/mL) | log10cfu [2]: 0.91; Activity [7]: inactive; Ratio [8]: 2; log10cfu [9]: 1.08; log10cfu [3]: 0.82; log10cfu [10]: 2.58; Activity [11]: inactive; log10cfu [12]: 2.15; log10cfu [13]: 3.31; log10cfu [4]: 0.02; log10cfu [14]: 1.5; log10cfu [5]: 2.58; log10cfu [6]: 1.46; Activity [15]: inactive
CCC(=O)OCc1cn(CCOc2ccc(/C=N/NC(=O)c3ccncc3)cc2)nn1 | > 50 µM | 0.78 µM (≈ 0.33 µg/mL) | –
O=C(N/N=C/c1ccc(OCCCn2cc(COc3ccc(Cl)cc3)nn2)cc1)c1ccncc1 | > 50 µM | 0.78 µM (≈ 0.383 µg/mL) | –
O=C(N/N=C/c1ccc(OCCCn2cc(CO)nn2)cc1)c1ccncc1 | > 50 µM | 0.78 µM (≈ 0.297 µg/mL) | –
CCCCn1cc(COc2ccc(/C=N/NC(=O)c3ccncc3)cc2)nn1 | > 50 µM | 0.39 µM (≈ 0.148 µg/mL) | –
O=C(N/N=C/c1ccc(OCCn2cc(-c3ccccc3)nn2)cc1)c1ccncc1 | > 50 µM | 0.39 µM (≈ 0.161 µg/mL) | –
CCCn1cc(COc2ccc(/C=N/NC(=O)c3ccncc3)cc2)nn1 | > 50 µM | 0.78 µM (≈ 0.284 µg/mL) | –
O=C(N/N=C/c1ccc(OCCCn2cc(COc3ccccc3)nn2)cc1)c1ccncc1 | > 50 µM | 0.39 µM (≈ 0.178 µg/mL) | –
Cc1ccc(OCc2cn(CCCOc3ccc(/C=N/NC(=O)c4ccncc4)cc3)nn2)cc1 | > 50 µM | 0.78 µM (≈ 0.367 µg/mL) | –
NNC(=O)c1ccncc1 [ISONIAZID] | – | 0.39 µM (≈ 0.0535 µg/mL) | log10cfu [16]: 1.22; log10cfu [17]: 2.59; log10cfu [18]: 3.68; log10cfu [19]: 3.38; log10cfu [20]: 4; log10cfu [21]: 2.66

From ChEMBL document CHEMBL3259762, “Synthesis of novel 1,2,3-triazole derivatives of isoniazid and their in vitro and in vivo antimycobacterial activity evaluation” (Eur J Med Chem, 2014)
